Measured values collected from several papers.
Compare with care: the assays were run in different laboratories.

`C=CC(=O)NC1CCN(c2ncc3ncnc(Nc4ccc(Oc5ccc6c(c5)ncn6C)c(C)c4)c3n2)CC1` has an EC50 of 4.99 µM (NCI-H1437; cell growth or viability).
With `COC1=CC2=[N+](C)CCc3c[nH]c(c32)C1=O` the IC50 was 1000 nM (Babesia divergens; parasite growth, SYBR Green; 60 h, blood stage).
`O=C(c1ccc(Oc2ccc(OCc3ccccc3)cc2)c([N+](=O)[O-])c1)C(Cl)Cl` gave an inhibition of 86.4% (NCI-H1299; cell growth or viability, MTT; 2.5 µM).
For `CC#CCOc1ccc(/C=C/c2cc(OC)cc(OC)c2-c2cnnn2C(=O)NCCc2ccccc2)cc1`, the inhibition was 82.3% (RAW264.7; NO release, inhibitor, Griess; 10 µM, LPS-stimulated).
For `O=C1CC[C@@H](COc2ccc(C(=O)C(Cl)Cl)cc2[N+](=O)[O-])N1`, the inhibition was 94.7% (NCI-H1299; cell growth or viability, MTT; 2.5 µM).
The inhibition of `CC#CCOc1ccc(/C=C/c2cc(OC)cc(OC)c2-c2cnnn2C(=O)NC(C)C)cc1` is reported as 78.7% (RAW264.7; NO release, inhibitor, Griess; 10 µM, LPS-stimulated).
`CN(Cc1ccc(C2(C(F)(F)F)CC2)cc1)Cc1cccc2ccccc12.Cl` has an MFC of 8000 µg/mL (Trichophyton mentagrophytes; microbial killing, broth dilution; ATCC18748; 72 h).
`C#CCOc1ccc(/C=C/c2cc(OC)cc(OC)c2-c2cnnn2C(=O)NCCC)cc1` has an inhibition of 94.2% (RAW264.7; NO release, inhibitor, Griess; 10 µM, LPS-stimulated).
`CN(C)c1ccc(-c2c(C(N)=O)c(N)n(N)c(=O)c2C#N)cc1` gave an inhibition zone of 17 mm (Enterobacter cloacae; microbial growth, well diffusion; ATCC23355; 500 µg/mL).
The inhibition zone of `CN(Cc1ccc(C(C)(C)C)cc1)Cc1cccc2ccccc12` is reported as at least 55 mm (Trichophyton mentagrophytes; microbial growth, disc diffusion; ATCC18748; 0.256 µg/mL, 72 h).
The inhibition of `CCCOc1ccc(/C=C/c2cc(OC)cc(OC)c2-c2cnnn2C(=O)NCCc2ccccc2)cc1` is reported as 69.3% (RAW264.7; NO release, inhibitor, Griess; 10 µM, LPS-stimulated).
`N#Cc1ccc(Oc2ccc(C(=O)C(Cl)Cl)cc2[N+](=O)[O-])cc1` gave an inhibition of 96.2% (NCI-H1299; cell growth or viability, MTT; 2.5 µM).
